This is an account of results in ChEMBL document CHEMBL4364272, “Discovery of a Lead Triphenylethanamine Cholesterol Ester Transfer Protein (CETP) Inhibitor” (ACS Med Chem Lett, 2019).

Broadly, the IC50 is the point on the concentration scale where inhibition reaches its midpoint. One may read the half-life as the time needed for the level to fall by half in the phase considered. High values mean slow loss, low ones fast loss. One may read the bioavailability as dose-corrected exposure relative to a reference, in per cent. Read a high bioavailability as much systemic uptake.

A short description of data set [1]: Stability in mouse liver microsomes assessed as parent compound remaining at 50 uM preincubated for 5 to 7 mins followed by NADPH addition and measured 10 mins post-dose by LC-MS/MS. In kind it is ADME, Microsome. Conditions: read-out: Stability. (In general: Microsomes from liver hold many membrane-bound enzymes, among them those of drug oxidation.)
The nature of data set [2]: Stability in human liver microsomes assessed as parent compound remaining at 50 uM preincubated for 5 to 7 mins followed by NADPH addition and measured 10 mins post-dose by LC-MS/MS. In kind it is ADME, Microsome. Conditions: read-out: Stability.
Data set [3] deals with T1, Cholesteryl ester transfer protein (Homo sapiens, UniProt P11597).
T1 sequence (P11597 whole entry): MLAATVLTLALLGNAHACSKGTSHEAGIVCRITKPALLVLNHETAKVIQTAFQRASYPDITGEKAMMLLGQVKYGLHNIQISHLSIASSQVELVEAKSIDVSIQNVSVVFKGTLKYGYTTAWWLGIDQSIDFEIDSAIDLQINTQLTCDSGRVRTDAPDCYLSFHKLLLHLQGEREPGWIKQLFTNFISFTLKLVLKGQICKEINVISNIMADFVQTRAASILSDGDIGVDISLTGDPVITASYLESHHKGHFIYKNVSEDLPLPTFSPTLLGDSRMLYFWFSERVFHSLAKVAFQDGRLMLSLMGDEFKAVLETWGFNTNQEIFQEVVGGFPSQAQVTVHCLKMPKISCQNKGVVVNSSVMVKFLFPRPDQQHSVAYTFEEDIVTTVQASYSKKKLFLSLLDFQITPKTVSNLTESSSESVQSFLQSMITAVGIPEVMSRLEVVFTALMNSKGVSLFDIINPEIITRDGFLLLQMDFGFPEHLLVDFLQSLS
In words: Inhibition of CETP in human whole plasma assessed as reduction in [3H]-CE/HDL transfer incubated for 2.5 hrs by topcount scintillation counting assay. Format: cell-free. A digest of the protocol:
(§1)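 CETP activity was measured by scintillation proximity assay and by human whole plasma assay. Each was run in duplicate at six concentrations, and the mean values were used to calculate IC50.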

In data set [4] the target is T1, Cholesteryl ester transfer protein. In words: Inhibition of human recombinant CETP assessed as reduction in [3H]CE/HDL transfer incubated for 4 hrs by scintillation proximity assay. The method, boiled down:
as §1
On the technique in general: Scintillation proximity formats need no separation of bound from free tracer.

For data set [5], the target named is Voltage-gated inwardly rectifying potassium channel KCNH2 (Homo sapiens, UniProt Q12809). Kind of data set: Inhibition of human ERG expressed in HEK293 cells by flux assay.
Data set [6] concerns Mus musculus. In words: In vivo inhibition of CETP in hCETP/apoB-100 dual transgenic mouse assessed as reduction in [3H]-CE transfer at 1 mg/kg, po administered via gavage measured after 2 to 8 hrs by radioactivity based assay. Format: functional, organism-based.
Data set [7] can be described thus: Half life in Sprague-Dawley rat at 1 mg/kg, iv or 10 mg/kg, po administered via gavage measured upto 24 hrs by LC-MS/MS. Conditions: in vivo. Format: ADME, organism-based. A digest of the protocol:
(§2)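 Single IV and oral doses: rat 1 mg/kg IV and 10 mg/kg PO; mouse 5 mg/kg IV and 10 mg/kg PO; monkey 1 mg/kg IV and 5 mg/kg PO. IV vehicle was 10% Cremophor/10% EtOH/80% H2O for rodents and 70% PEG-400/10% EtOH/20% H2O for monkey. Oral vehicle was 15% Miglyol 812/30% Capmul MCM/15% Triacetin/40% Cremophor RH40, or the Cremophor vehicle for rat. Vss, Cl, t1/2 and %F were derived.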

A short description of data set [8]: Volume of distribution at steady state in Sprague-Dawley rat at 1 mg/kg, iv or 10 mg/kg, po administered via gavage measured upto 24 hrs by LC-MS/MS. In kind it is ADME, organism-based. The conditions noted are these: in vivo, read-out: Vdss. A digest of the protocol:
as §2

The nature of data set [9]: Clearance in Sprague-Dawley rat at 1 mg/kg, iv or 10 mg/kg, po administered via gavage measured upto 24 hrs by LC-MS/MS. In kind it is ADME, organism-based. The conditions noted are these: in vivo. A digest of the protocol: as §2
Data set [10] can be described thus: Oral bioavailability in Sprague-Dawley rat at 10 mg/kg administered via gavage measured upto 24 hrs by LC-MS/MS. Conditions: in vivo. In kind it is ADME, organism-based. The method, boiled down:
as §2

Data set [11] deals with T2, Cholesteryl ester transfer protein (Homo sapiens) (UniProt P11597).
T2 sequence (whole entry): T1 sequence (P11597 whole entry)
Kind of data set: Potency index, ratio of torcetrapib IC50 to test compound IC50 for inhibition of CETP in human whole plasma. Format: cell-free.

Data set [12] has as its system Mus musculus. In words: In vivo inhibition of CETP in hCETP/apoB-100 dual transgenic mouse assessed as reduction in [3H]-CE transfer at 10 mg/kg, po administered via gavage measured after 2 to 8 hrs by radioactivity based assay. In kind it is functional, organism-based.
The next data set has as its system CYP11B2. In words: Upregulation of CYP11B2 gene expression in human NCI-H295R cells at 0.1 uM measured after 24 hrs relative to control. Format: ADME, cell-based. The conditions noted are these: read-out: FC. The method, boiled down:
(§3)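 H295R cells were incubated for 24 h with test agent at 10 μM or angiotensin-II at 0.1 μM. CYP11B1 and CYP11B2 mRNA levels were measured and expressed as fold of control.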

A further data set concerns CYP11B1. In words: Upregulation of CYP11B1 gene expression in human NCI-H295R cells at 0.1 uM measured after 24 hrs relative to control. In kind it is ADME, cell-based. Conditions: read-out: FC. A digest of the protocol:
as §3

Calls of active or inactive are those of the source.

Voltage-gated inwardly rectifying potassium channel KCNH2, sequence (Q12809 whole entry): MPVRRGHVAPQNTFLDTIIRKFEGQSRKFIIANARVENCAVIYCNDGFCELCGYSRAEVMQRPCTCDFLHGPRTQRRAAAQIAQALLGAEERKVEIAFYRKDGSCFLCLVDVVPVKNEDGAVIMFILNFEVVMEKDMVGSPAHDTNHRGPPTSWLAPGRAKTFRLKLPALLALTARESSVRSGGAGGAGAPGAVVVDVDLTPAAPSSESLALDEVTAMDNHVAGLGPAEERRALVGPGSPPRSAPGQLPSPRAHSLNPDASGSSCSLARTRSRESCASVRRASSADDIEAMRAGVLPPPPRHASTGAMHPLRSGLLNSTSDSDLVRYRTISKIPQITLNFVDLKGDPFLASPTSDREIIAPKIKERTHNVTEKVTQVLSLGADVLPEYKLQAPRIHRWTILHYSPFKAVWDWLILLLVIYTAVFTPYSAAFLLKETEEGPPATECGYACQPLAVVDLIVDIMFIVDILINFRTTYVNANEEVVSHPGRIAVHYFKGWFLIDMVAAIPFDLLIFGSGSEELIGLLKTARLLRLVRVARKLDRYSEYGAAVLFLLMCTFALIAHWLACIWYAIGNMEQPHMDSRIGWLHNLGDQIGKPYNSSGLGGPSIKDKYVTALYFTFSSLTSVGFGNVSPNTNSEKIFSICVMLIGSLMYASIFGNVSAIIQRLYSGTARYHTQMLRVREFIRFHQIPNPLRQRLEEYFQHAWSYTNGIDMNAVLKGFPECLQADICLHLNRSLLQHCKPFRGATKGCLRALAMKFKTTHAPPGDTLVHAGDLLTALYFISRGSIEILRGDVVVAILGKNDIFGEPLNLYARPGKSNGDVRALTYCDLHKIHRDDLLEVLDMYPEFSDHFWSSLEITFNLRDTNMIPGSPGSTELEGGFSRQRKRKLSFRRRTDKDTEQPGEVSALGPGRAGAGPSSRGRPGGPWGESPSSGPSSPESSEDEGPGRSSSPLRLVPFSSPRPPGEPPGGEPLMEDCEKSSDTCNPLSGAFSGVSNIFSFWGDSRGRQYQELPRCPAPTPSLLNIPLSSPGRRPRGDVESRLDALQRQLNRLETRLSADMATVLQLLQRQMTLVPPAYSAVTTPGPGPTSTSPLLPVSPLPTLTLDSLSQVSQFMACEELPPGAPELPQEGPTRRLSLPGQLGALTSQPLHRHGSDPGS

Regarding `CC(C)Oc1cc([C@@](Cc2ccccc2)(NC(=O)C(O)C(O)(C(F)(F)F)C(F)(F)F)c2cc(F)cc(OC(F)(F)C(F)F)c2)ccc1F` (stereo partly specified), the results for the remaining at 10 min, 50 µM in data set [1] and in [2] were 100% and 89%, respectively. Besides, the 50% inhibitory concentration (IC50) in [3] amounted to 84 nM; in [4] it was 1 nM.
In the case of `CC(C)Oc1cc([C@@](Cc2ccccc2)(NC(=O)C(N)C(O)(C(F)(F)F)C(F)(F)F)c2cc(F)cc(OC(F)(F)C(F)F)c2)ccc1F` (stereo partly specified), the IC50 stood at 44000 nM in [5], 56 nM in data set [3] and 3 nM in data set [4]. Moreover, the inhibition entry in the data set with Mus musculus [6] was “Active”. In [7], the half-life was 1.9 h. The results for the remaining at 10 min, 50 µM in [1] and in data set [2] were 90% and 95%, respectively. Also, the Vd in data set [8] was found to be 0.5 L/kg. Besides, the clearance in data set [9] is 5.4 mL/min/kg. For the same compound, the bioavailability in [10] came to 12%. In data set [11], the Ratio IC50 turned out to be 2.
For `NC(C(=O)N[C@@](Cc1ccccc1)(c1cc(F)cc(OC(F)(F)C(F)F)c1)c1ccc(Cl)cn1)C(O)(C(F)(F)F)C(F)(F)F` (stereo in doubt; 9a), the IC50 is above 80000 nM in data set [5], 5900 nM in data set [3] and 53 nM in data set [4]. The remaining at 10 min, 50 µM in data set [1] and in [2] was 100% each time.
Consider `CCOC(=O)N1c2ccc(C(F)(F)F)cc2[C@@H](N(Cc2cc(C(F)(F)F)cc(C(F)(F)F)c2)C(=O)OC)C[C@H]1CC`, for which the inhibition result in the data set on Mus musculus [12] is “Active”.
`CC(C)(C)Oc1cc([C@@](Cc2ccccc2)(NC(=O)C(N)C(O)(C(F)(F)F)C(F)(F)F)c2cc(F)cc(OC(F)(F)C(F)F)c2)ccc1F` (stereo partly specified): the remaining at 10 min, 50 µM in [1] and in data set [2] was 100% each time. Moreover, the values for the IC50 in [3] and in data set [4] were 140 nM and 5 nM, respectively.
Take `CC(C)Oc1cc([C@@](Cc2ccccc2)(NC(=O)C(N)C(O)C(F)(F)F)c2cc(F)cc(OC(F)(F)C(F)F)c2)ccc1F` (stereo partly specified): the remaining at 10 min, 50 µM in data set [1] came to 16%; in data set [2], 2%. In addition, the IC50 worked out at 270 nM in [3] and 6 nM in [4].
For the compound `NC(C(=O)N[C@](Cc1ccccc1)(c1ccc(F)cc1)c1cc(F)cc(C(F)(F)F)c1)C(O)(C(F)(F)F)C(F)(F)F` (stereo partly specified), the IC50 in data set [5] is above 80000 nM; in data set [3], 430 nM; in data set [4], 11 nM. The figures for the remaining at 10 min, 50 µM in [1] and in data set [2] were 72% and 100%, respectively.
For `O=C(CC(O)(C(F)(F)F)C(F)(F)F)N[C@@](Cc1ccccc1)(c1cc(F)cc(C(F)(F)F)c1)c1ccc(Cl)cn1` the same measures were 22000 nM, 3800 nM, 120 nM, 91% and 92%.
Taken in the same sequence, the figures for `CC(C)NC(C(=O)N[C@](Cc1ccccc1)(c1ccc(F)cc1)c1cc(F)cc(C(F)(F)F)c1)C(O)(C(F)(F)F)C(F)(F)F` (stereo partly specified) were 63000 nM, 7100 nM, 230 nM, 54% and 71%.
For `CC(C)Oc1cc([C@@](Cc2ccccc2)(NCC(O)C(O)(C(F)(F)F)C(F)(F)F)c2cc(F)cc(OC(F)(F)C(F)F)c2)ccc1F` (stereo partly specified) the same measures were 12000 nM, 58 nM, 5 nM, 100% and 100%.
Turning to `CC(C)Oc1cc([C@@](Cc2ccccc2)(NCC(N)C(O)(C(F)(F)F)C(F)(F)F)c2cc(F)cc(OC(F)(F)C(F)F)c2)ccc1F` (stereo partly specified), the results for the IC50 in [5], in data set [3] and in data set [4] were above 80000 nM, 200 nM and 26 nM, respectively. Also, the results for the remaining at 10 min, 50 µM in data set [1] and in data set [2] were 68% and 81%, respectively.
Regarding `NC(C(=O)N[C@@](Cc1ccccc1)(c1cc(F)cc(OC(F)(F)C(F)F)c1)c1ccc(Cl)cn1)C(O)(C(F)(F)F)C(F)(F)F` (stereo in doubt; 9b), the IC50 in [5] (hek293) was above 80000 nM; in [3], 940 nM; in [4], 80 nM.
For `CNC(C(=O)N[C@](Cc1ccccc1)(c1ccc(F)cc1)c1cc(F)cc(C(F)(F)F)c1)C(O)(C(F)(F)F)C(F)(F)F` (stereo partly specified), the 50% inhibitory concentration (IC50) in data set [5] stood at 13000 nM; in [3] it was 6200 nM; in data set [4], 140 nM. The remaining at 10 min, 50 µM is 87% in [1] and 62% in data set [2].
Taken in the same sequence, the figures for `CN(C)C(C(=O)N[C@](Cc1ccccc1)(c1ccc(F)cc1)c1cc(F)cc(C(F)(F)F)c1)C(O)(C(F)(F)F)C(F)(F)F` (stereo partly specified) were 16000 nM, 30000 nM, 3300 nM, 82% and 58%.
`O=C(N[C@@](Cc1ccccc1)(c1cc(F)cc(C(F)(F)F)c1)c1ccc(Cl)cn1)C(O)C(O)(C(F)(F)F)C(F)(F)F` (stereo partly specified): the figures for the IC50 in data set [3] and in data set [4] were 1400 nM and 35 nM, respectively.
Consider `CC[C@H](C)[C@H](NC(=O)[C@H](Cc1ccc(O)cc1)NC(=O)[C@@H](NC(=O)[C@H](CCCNC(=N)N)NC(=O)[C@@H](N)CC(=O)O)C(C)C)C(=O)N[C@@H](Cc1cnc[nH]1)C(=O)N1CCC[C@H]1C(=O)N[C@@H](Cc1ccccc1)C(=O)O` [ANGIOTENSIN II], for which the fold induction at 24 h, 0.1 µM in the data set on CYP11B2 and in the data set with CYP11B1 was 4 each time.
